Experimental data reported in PMC3549632 (Biochemistry, 2012).
Like-named read-outs stand apart in the source and are kept apart here.

What was measured:
SULT1A1 [1] = molecular target: T1, SULT1A1 (Homo sapiens, UniProt P50225); test: Presteady state; format: binding; conditions: for koff: pH 7.4, 25 °C
SULT1A1 [2] = molecular target: T1, SULT1A1; format: binding
Method in brief: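 Purified tag-cleaved human SULT1A1 in 5.0 mM MgCl2, 25 mM potassium phosphate pH 7.4, 0 or 125 μM PAP, 25 ± 2 °C. Ligand titrated from ethanol:water (1:1), final ethanol <0.5%. Intrinsic fluorescence quenching read at λex 290 nm. Triplicate titrations averaged, ΔI/ΔImax vs total ligand least-squares fit with a quadratic single-site-per-monomer model, giving apparent […].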

SULT1A1 [3] = molecular target: T1, SULT1A1; test: SULT1A1 intrinsic hydrolysis of PAPS; format: biochemical; conditions: saturating 35S-PAPS (7.0 μM), MgCl2 5.0 mM, KPO4 25 mM, pH 7.4, 25 °C
[4] = pH 7.4, enzyme species PAPS·E (saturating PAPS)

T1 sequence (P50225 whole entry): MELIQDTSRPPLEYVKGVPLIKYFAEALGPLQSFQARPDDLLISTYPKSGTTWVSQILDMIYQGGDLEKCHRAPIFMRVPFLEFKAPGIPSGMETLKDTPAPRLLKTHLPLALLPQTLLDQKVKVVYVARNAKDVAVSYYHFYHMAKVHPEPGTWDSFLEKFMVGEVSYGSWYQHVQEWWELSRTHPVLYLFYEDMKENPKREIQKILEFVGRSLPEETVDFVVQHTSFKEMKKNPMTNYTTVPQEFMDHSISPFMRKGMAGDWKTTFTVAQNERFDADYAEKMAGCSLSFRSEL

Row | kcat (app) for SULT1A1 hydrolysis of PAPS (SULT1A1 [3]) [s⁻¹] | fold decrease in apparent on-rate constant at saturating PAPS (SULT1A1 [1]; E vs PAPS·E) [fold] | Kd (SULT1A1 [1]; Kd (koff/kon), enzyme species E, calculated from rate constants) [µM] | effect of PAPS on off-rate constant (SULT1A1 [1]; saturating PAPS) | Kd (SULT1A1 [2]; Kd, enzyme species E (zero PAP, open form), pH 7.4, 25 °C) [µM] | Kd (SULT1A1 [2]; Kd, enzyme species PAP·E (saturating PAP, 125 μM; closed form), pH 7.4, 25 °C) [µM] | Compound | Kd (SULT1A1 [1]) [µM] | koff (SULT1A1 [1]; pH 7.4, enzyme species E) [s⁻¹] | koff (SULT1A1 [1]; [4]) [s⁻¹] | effect of PAPS on binding on- and off-rate constants (SULT1A1 [1]; saturating PAPS) | Kd (SULT1A1 [2]) [µM]
1 |  |  |  |  |  |  | C[C@]12CC[C@@H]3c4ccc(O)cc4CC[C@H]3[C@@H]1CC[C@@H]2O [E2, estradiol] | 1.3 | 1.6 | 1.9 | not significantly affected | 1.7
2 | 0.000767 |  |  |  |  |  | Nc1ncnc2c1ncn2[C@@H]1O[C@H](COP(=O)(O)OS(=O)(=O)O)[C@@H](OP(=O)(O)O)[C@H]1O [PAPS, 3′-phosphoadenosine 5′-phosphosulfate] |  |  |  |  | 
3 |  | 26 | 0.27 | not affected | 0.28 | 6.9 ± 0.9 | C[C@]12CC[C@@H]3c4ccc(O)cc4C[C@@H](CCCCCCCCC[S+]([O-])CCCC(F)(F)C(F)(F)F)[C@H]3[C@@H]1CC[C@@H]2O (stereo partly drawn) [fulvestrant, (7R,8R,9S,13S,14S,17S)-13-methyl-7-[9-(4,4,5,5,5-pentafluoropentyl-sulfinyl)nonyl]-6,7,8,9,11,12,14,15,16,17,-decahydrocyclopenta[α]phenanthrene-3,17-diol] |  | 1.8 | 1.7 |  | 
